We go through 12 compounds from ChEMBL document CHEMBL1152661, “Synthesis of tetraglucosyl- and tetrapolyamine-tetrabenzoporphyrin conjugates for an application in PDT” (Bioorg Med Chem, 2009).

A short description of data set [1]: Induction of singlet oxygen production assessed as appearance of ergosterol acetate epidioxide at 10 uM after 10 mW/cm'2 irradiation for 30 mins by TLC. In kind it is physicochemical. Particulars: 0.5 h; call rule not given here.
A further data set deals with HaCaT. The data set is described as follows: Photocytotoxicity against human HaCaT cells preincubated for 24 hrs in dark followed by illumination at 5.5 x 10^-2 mW/cm'2 light measured after 24 hrs post illumination by MTT assay. It is filed as functional, cell-based. Background: Tetrazolium dyes change colour on reduction, which living cells bring about.
The subject of another data set is MCF7. The data set can be described thus: Photocytotoxicity against human MCF7 cells preincubated for 24 hrs in dark followed by illumination at 5.5 x 10^-2 mW/cm'2 light measured after 24 hrs post illumination by MTT assay. It is filed as functional, cell-based.
Data set [2] is described as follows: Photostability assessed as residual absorbance at 2.5 mW/cm'2 irradiation for 15 mins by photobleaching test. To be noted: read-out: Stability. It is filed as physicochemical. The gist of the method: (§1)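 Solutions were irradiated with white light at fluence 2.5 mW/cm2. Absorbance was measured at the Soret band maximum and reported as % residual absorbance versus irradiation time.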

A short description of data set [3]: Photostability assessed as residual absorbance at 2.5 mW/cm'2 irradiation for 60 mins by photobleaching test. It is filed as physicochemical. Particulars: read-out: Stability. The gist of the method: as §1
Data set [4] is described as follows: Photostability assessed as residual absorbance at 2.5 mW/cm'2 irradiation for 30 mins by photobleaching test. In kind it is physicochemical. Particulars: read-out: Stability. In outline:
as §1

The nature of data set [5]: Octanol-water partition coefficient, log P at 300 uM by absorption spectroscopy. In kind it is physicochemical. In outline: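 1-Octanol/water partitioning at 25 °C using equal volumes of water and 1-octanol. Dye solution at 300 µM was vortexed and centrifuged. Aliquots of each phase were diluted separately into MeOH, and dye concentration was read by absorption spectroscopy. log P = log([dye]octanol/[dye]water).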

Data set [6] is described as follows: Photostability assessed as residual absorbance at 2.5 mW/cm'2 irradiation for 45 mins by photobleaching test. In kind it is physicochemical. To be noted: read-out: Stability. In outline: as §1
[7] abbreviates: Homo sapiens, HaCaT, read-out: IC50.
The mark [8] stands for this setting: Homo sapiens, MCF7, read-out: IC50.

≈ marks a conversion by molar mass, not a printed value.

For the compound `O=C([O-])c1c(Cl)c(Cl)c(Cl)c(Cl)c1-c1c2cc(I)c(=O)c(I)c-2oc2c(I)c([O-])c(I)cc12.[K+].[K+]`, the outcome in data set [1] was Active.

As to `NCCOCCOCCNC(=O)c1ccc(-c2c3nc(c(-c4ccc(C(=O)NCCOCCOCCN)cc4)c4[nH]c(c(-c5ccc(C(=O)NCCOCCOCCN)cc5)c5nc(c(-c6ccc(C(=O)NCCOCCOCCN)cc6)c6[nH]c2c2ccccc62)-c2ccccc2-5)c2ccccc42)-c2ccccc2-3)cc1`, the result in data set [1] was Active.

One may read the IC50 as the concentration that inhibits the measured activity by half. As a reminder, the logP is the decadic logarithm of the partition coefficient of the neutral form, usually between octanol and water. A low value points to lower lipophilicity. Regarding `NCCCCN(CCCN)CCCCNC(=O)c1ccc(-c2c3nc(c(-c4ccc(C(=O)NCCCCN(CCCN)CCCCN)cc4)c4[nH]c(c(-c5ccc(C(=O)NCCCCN(CCCN)CCCCN)cc5)c5nc(c(-c6ccc(C(=O)NCCCCN(CCCN)CCCCN)cc6)c6[nH]c2c2ccccc62)-c2ccccc2-5)c2ccccc42)-c2ccccc2-3)cc1`, the IC50 in the data set on HaCaT (setting [7]) was 3.42 µg/mL (≈ 1.92 µM); in the data set on MCF7 (setting [8]), 7.28 µg/mL (≈ 4.08 µM). The remaining at 0.25 h in data set [2] is 100%. For the same compound, the remaining at 1 h in data set [3] is 96%. The result in data set [1] was Active. In data set [4], the remaining at 0.5 h was found to be 99%. The compound also returned a logP at 300 µM in data set [5] of -0.21. Moreover, the remaining at 0.75 h in data set [6] was 97%.

For the compound `NCCCNCCCCN(CCCN)CCCCNC(=O)c1ccc(-c2c3nc(c(-c4ccc(C(=O)NCCCCN(CCCN)CCCCNCCCN)cc4)c4[nH]c(c(-c5ccc(C(=O)NCCCCN(CCCN)CCCCNCCCN)cc5)c5nc(c(-c6ccc(C(=O)NCCCCN(CCCN)CCCCNCCCN)cc6)c6[nH]c2c2ccccc62)-c2ccccc2-5)c2ccccc42)-c2ccccc2-3)cc1`, the IC50 result in the data set with HaCaT (hacat) and in the data set on MCF7 (mcf7) was “Not Active” each time. The remaining at 0.25 h in data set [2] is 100%. Moreover, the remaining at 1 h in data set [3] came to 97%. Further, in data set [1], the result was Active. Besides, the remaining at 0.5 h in data set [4] is 100%. The logP at 300 µM in data set [5] is -0.47. In addition, the remaining at 0.75 h in data set [6] is 99%.

Turning to `CC(C)(C)OC(=O)NCCOCCOCCNC(=O)c1ccc(-c2c3nc(c(-c4ccc(C(=O)NCCOCCOCCNC(=O)OC(C)(C)C)cc4)c4[nH]c(c(-c5ccc(C(=O)NCCOCCOCCNC(=O)OC(C)(C)C)cc5)c5nc(c(-c6ccc(C(=O)NCCOCCOCCNC(=O)OC(C)(C)C)cc6)c6[nH]c2c2ccccc62)-c2ccccc2-5)c2ccccc42)-c2ccccc2-3)cc1`, the result in data set [1] was Active.

Regarding `CC(C)(C)OC(=O)NCCCN(CCCCNC(=O)c1ccc(-c2c3nc(c(-c4ccc(C(=O)NCCCCN(CCCCN(CCCNC(=O)OC(C)(C)C)C(=O)OC(C)(C)C)CCCNC(=O)OC(C)(C)C)cc4)c4[nH]c(c(-c5ccc(C(=O)NCCCCN(CCCCN(CCCNC(=O)OC(C)(C)C)C(=O)OC(C)(C)C)CCCNC(=O)OC(C)(C)C)cc5)c5nc(c(-c6ccc(C(=O)NCCCCN(CCCCN(CCCNC(=O)OC(C)(C)C)C(=O)OC(C)(C)C)CCCNC(=O)OC(C)(C)C)cc6)c6[nH]c2c2ccccc62)-c2ccccc2-5)c2ccccc42)-c2ccccc2-3)cc1)CCCCN(CCCNC(=O)OC(C)(C)C)C(=O)OC(C)(C)C`, the result in data set [1] was Active.

`CC(C)(C)OC(=O)NCCCCN(CCCCNC(=O)c1ccc(-c2c3nc(c(-c4ccc(C(=O)NCCCCN(CCCCNC(=O)OC(C)(C)C)CCCNC(=O)OC(C)(C)C)cc4)c4[nH]c(c(-c5ccc(C(=O)NCCCCN(CCCCNC(=O)OC(C)(C)C)CCCNC(=O)OC(C)(C)C)cc5)c5nc(c(-c6ccc(C(=O)NCCCCN(CCCCNC(=O)OC(C)(C)C)CCCNC(=O)OC(C)(C)C)cc6)c6[nH]c2c2ccccc62)-c2ccccc2-5)c2ccccc42)-c2ccccc2-3)cc1)CCCNC(=O)OC(C)(C)C`: the outcome in data set [1] was Active.

With `CC(=O)OC[C@H]1O[C@H](OCC(=O)NCOCCOCCNC(=O)c2ccc(-c3c4nc(c(-c5ccc(C(=O)NCCOCCOCNC(=O)CO[C@H]6O[C@H](COC(C)=O)[C@@H](OC(C)=O)[C@H](OC(C)=O)[C@H]6O)cc5)c5[nH]c(c(-c6ccc(C(=O)NCCOCCOCNC(=O)CO[C@H]7O[C@H](COC(C)=O)[C@@H](OC(C)=O)[C@H](OC(C)=O)[C@H]7O)cc6)c6nc(c(-c7ccc(C(=O)NCCOCCOCNC(=O)CO[C@H]8O[C@H](COC(C)=O)[C@@H](OC(C)=O)[C@H](OC(C)=O)[C@H]8O)cc7)c7[nH]c3c3ccccc73)-c3ccccc3-6)c3ccccc53)-c3ccccc3-4)cc2)[C@H](O)[C@@H](OC(C)=O)[C@@H]1OC(C)=O`, in data set [1], the result was Active.

Turning to `OC[C@H]1O[C@@H](Oc2ccc(-c3c4nc(c(-c5ccc(O[C@@H]6O[C@H](CO)[C@@H](O)[C@H](O)[C@H]6O)cc5)c5[nH]c(c(-c6ccc(O[C@@H]7O[C@H](CO)[C@@H](O)[C@H](O)[C@H]7O)cc6)c6nc(c(-c7ccc(O[C@@H]8O[C@H](CO)[C@@H](O)[C@H](O)[C@H]8O)cc7)c7[nH]c3c3ccccc73)-c3ccccc3-6)c3ccccc53)-c3ccccc3-4)cc2)[C@H](O)[C@@H](O)[C@@H]1O`, the 50% inhibitory concentration (IC50) in the data set on HaCaT (setting [7]) came out at 0.971 µg/mL (≈ 0.636 µM); in the data set on MCF7 (setting [8]), 8.41 µg/mL (≈ 5.51 µM). For the same compound, in data set [2], the remaining at 0.25 h turned out to be 100%. Further, the remaining at 1 h in data set [3] worked out at 95%. Besides, the result in data set [1] was Active. In data set [4], the remaining at 0.5 h worked out at 99%. In data set [5], this compound came in with a logP at 300 µM of 0.18. In data set [6], the remaining at 0.75 h came to 98%.

Turning to `c1ccc(-c2c3nc(c(-c4ccccc4)c4[nH]c(c(-c5ccccc5)c5nc(c(-c6ccccc6)c6[nH]c2c2ccccc62)-c2ccccc2-5)c2ccccc42)-c2ccccc2-3)cc1` [Ar4TBP], the IC50 entry in the data set with HaCaT (hacat) and in the data set on MCF7 (mcf7) was “Not Active” throughout.

In the case of `O=C1OC2(c3ccccc31)c1cc(Br)c(O)c(Br)c1Oc1c2cc(Br)c(O)c1Br` [EOSIN], in data set [1], the result was Active.

As for PORFIMER SODIUM, the IC50 in the data set with HaCaT (hacat) is 0.0787 µg/mL; in the data set on MCF7 (mcf7) it was 1.224 µg/mL. In data set [1], the result was Active.
